Source: PubChem
Only some compounds are listed: those with a hit (about 0.99% of all), similar ones and a draw of the others.
ABCG2 inh – human ABCG2 inhibition, ABCB1 as counter-screen | IgMXP3 cells, JC-1 efflux, flow cytometry | inhibition, % at 6.6 µM | 0.1% of 190,000 active | AID 1325;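 active = inhibition above 80%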
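Test system: ABCG2 IgMXP3 and barcoded ABCB1 CCRF-Adr cell mix; Schedule: cells with compound and JC-1, 10 min at 25 °C, rotating, no wash; Technique: flow cytometry of retained JC-1 fluorescence; Measure: % inhibition of efflux relative to nicardipine and DMSO; Controls: nicardipine high and DMSO low controls.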
Ins promoter up – MIN6 insulin promoter up-regulation; MIN6 insulin promoter-GFP reporter, high-content imaging; active compounds read high; z-score at 5 µM; 0.3% of 190,000 active; AID 1625;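 active = z-score above 3 at 5 µM with at least 500 cells counted in the well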
Tn6 DDE FP – disrupts Tn6 cyclic peptide binding to fibrin D-Dimer-E complex | P02675 | Fibrin DD(E) TRITC-Tn6 fluorescence polarization displacement | inhibition, % at 8.3 µM | 0.21% of 370,000 active;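 active = inhibition above a per-campaign cutoff: mean of compounds within control limits plus 3 SD, cut at about 15% in these data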
DDE Tn7 FP inh – inhibitors of Tn7 peptide binding to human fibrin DD(E); FP displacement of FITC-Tn7 peptide from fibrin DD(E); 0% = median of compound wells per plate; inhibition, % at 8.3 µM; 0.13% of 370,000 active;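 active = inhibition above the mean of compounds falling within the control limits plus 3 SD of them, cut at about 14% in these data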
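Assay system: human fibrin DD(E) protein / Input: 2 µM fibrin DD(E) / Benchmarks: high control of 10 µM Aha-Tn7 peptide / Measured by: fluorescence polarization of the labelled Tn7 tracer / Medium: Tris buffer with calcium and detergent, pH 7.8 / Timing: 10 min compound pre-incubation, 3 h probe incubation at room temperature / Repeats: one replicate per compound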
ABCB1 inh – blocks JC-1 efflux by human ABCB1 transporter | inhibition, % at 6.6 µM | P08183 | 0.067% of 190,000 active | AID 1326 | CCRF-Adr cells, flow cytometry; in the data active = inhibition above about 40%;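 note: higher value means more JC-1 retained so stronger ABCB1 efflux block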
Target sequence (P08183 whole entry, looked up): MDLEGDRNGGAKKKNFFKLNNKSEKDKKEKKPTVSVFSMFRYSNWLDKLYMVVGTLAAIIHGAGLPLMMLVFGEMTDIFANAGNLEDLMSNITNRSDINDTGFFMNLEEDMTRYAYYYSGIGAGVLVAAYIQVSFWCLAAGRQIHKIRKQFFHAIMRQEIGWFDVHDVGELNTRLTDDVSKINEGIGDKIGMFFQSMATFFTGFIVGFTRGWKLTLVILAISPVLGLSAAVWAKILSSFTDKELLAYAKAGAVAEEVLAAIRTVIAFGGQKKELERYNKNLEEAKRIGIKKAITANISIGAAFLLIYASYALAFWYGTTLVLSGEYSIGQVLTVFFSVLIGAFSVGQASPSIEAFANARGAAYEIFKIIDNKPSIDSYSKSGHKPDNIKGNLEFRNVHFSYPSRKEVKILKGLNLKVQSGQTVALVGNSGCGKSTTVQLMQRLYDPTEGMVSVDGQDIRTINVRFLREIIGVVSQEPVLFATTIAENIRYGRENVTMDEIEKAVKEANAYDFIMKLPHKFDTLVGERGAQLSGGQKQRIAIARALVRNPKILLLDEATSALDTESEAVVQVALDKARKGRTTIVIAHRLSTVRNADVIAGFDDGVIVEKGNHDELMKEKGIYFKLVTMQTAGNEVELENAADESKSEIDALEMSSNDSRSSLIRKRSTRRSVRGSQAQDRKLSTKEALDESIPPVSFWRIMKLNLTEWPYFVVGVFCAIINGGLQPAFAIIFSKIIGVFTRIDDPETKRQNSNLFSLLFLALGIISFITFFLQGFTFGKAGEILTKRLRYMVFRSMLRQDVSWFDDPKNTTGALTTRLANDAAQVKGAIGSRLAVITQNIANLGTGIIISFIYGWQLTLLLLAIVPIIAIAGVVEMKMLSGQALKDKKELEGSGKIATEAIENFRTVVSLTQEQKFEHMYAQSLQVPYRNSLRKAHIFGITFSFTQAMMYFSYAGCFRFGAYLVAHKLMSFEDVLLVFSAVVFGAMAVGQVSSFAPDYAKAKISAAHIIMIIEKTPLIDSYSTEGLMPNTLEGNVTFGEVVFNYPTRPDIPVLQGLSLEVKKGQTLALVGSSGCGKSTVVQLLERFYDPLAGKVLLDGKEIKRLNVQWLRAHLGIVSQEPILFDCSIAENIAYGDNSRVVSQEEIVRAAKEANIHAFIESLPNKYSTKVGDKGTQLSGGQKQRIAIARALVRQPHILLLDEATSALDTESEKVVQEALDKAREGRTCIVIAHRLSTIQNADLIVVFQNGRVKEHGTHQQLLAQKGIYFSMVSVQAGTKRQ
GRK2 inh – human GRK2 inhibition via aptamer displacement. P25098. bead flow cytometry, FAM-aptamer displacement from GRK2. inhibition of aptamer binding, % at 10 µM. 0.59% of 330,000 active. AID 488847;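 active = inhibition of aptamer binding above 40%, roughly 3 SD of noise, on plates passing a quality check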;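 note: median bead fluorescence of bound FAM aptamer so fluorescent compounds give negative values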
GRK2 inh confirm – human GRK2 inhibition confirmation, cherry pick 1. shares compounds with GRK2 inh. 4% of 2,000 active. aptamer displacement, % at 10 µM. AID 504451. bead-bound GRK2, FAM-aptamer displacement, flow cytometry;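 active = aptamer displacement above 40%, near three times the noise of non-fluorescent compounds, on plates passing quality checks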;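 note: negative values mostly reflect intrinsic compound fluorescence rather than true enhancement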
Aptamer quench SP – counter-screen for GRK2 aptamer inhibitors: fluorescent aptamer quenchers; AID 504580; fluorescence response (% of DMSO), % at 10 µM; shares compounds with GRK2 inh; Carboxyfluorescein RNA aptamer on beads, flow cytometry quenching; active compounds read low; 2,000 tested, under 10 active;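 active = compounds that quench the bead-bound fluorescent RNA probe, cutting fluorescence to under half of the solvent control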;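 note: counterscreen run without GRK2 so only probe quenching by compound is measured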
GRK2 confirm 2 – human GRK2 inhibition confirmation, cherry pick 2; shares compounds with GRK2 inh; bead-bound GRK2, FAM-aptamer displacement, flow cytometry; inhibition of aptamer binding, % at 10 µM; 360 tested, under 10 active;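 active = inhibition of aptamer binding above 40%, about triple the noise seen with nonglowing compounds, on plates passing quality control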;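 note: negative values mostly come from compounds that fluoresce themselves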
FAM quench SP – quenches fluorescent RNA aptamer, GRK2 hit artifact; carboxyfluorescein RNA aptamer beads, flow cytometry quenching; active compounds read low; shares compounds with GRK2 inh; AID 588494; 360 tested, under 10 active; fluorescence response vs DMSO, % at 10 µM;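 active = response vs DMSO under 50%, meaning signal dropped by over half, treated as fluorescence quencher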;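 note: labelled aptamer on streptavidin beads without GRK2 as a quench counter-screen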
Hits are given with their value; - = inactive; . = not tested or not shown.

SMILES	ABCG2 inh	Ins promoter up	Tn6 DDE FP	DDE Tn7 FP inh	ABCB1 inh	GRK2 inh	GRK2 inh confirm	Aptamer quench SP	others
COc1ccc(N=Cc2nc(-c3ccccc3)oc2OC(C)=O)cc1	.	-	-	-	.	73	-	-
O=Cc1ccc(-c2ccccc2C(=O)O)o1	-	-	-	-	-	-	.	.
CC(=O)Nc1ccc(O)cc1[N+](=O)[O-]	.	-	-	-	.	-	.	.
Cc1ccc[n+](CC(=O)c2ccc(Br)cc2)c1	.	.	-	-	.	75	-	-
CCCOc1ccc(NC(=O)CC2C(=O)N(CC)C(=S)N2CCNC(C)=O)cc1 (centres undefined)	-	-	-	-	-	-	.	.
Cc1ccnc(NC(=O)COC(=O)c2ccc(F)cc2F)n1	.	-	-	-	.	-	-	-
COCCCNC(=O)CCC(=O)Nc1ccc2nc(N3CCOCC3)cc(C)c2c1	-	-	-	-	-	-	.	.
O=c1nc(Nc2ccc(Br)cc2)sc2ccc([N+](=O)[O-])cc12	.	-	-	-	.	42	-	-
O=C1c2cccc3c([N+](=O)[O-])ccc(c23)C(=O)N1c1ccccn1	-	-	-	-	-	-	.	.
Cc1cccc2cc(C#N)c(SCC(=O)N3CC(=O)Nc4ccccc43)nc12	-	-	-	-	-	57	-	-
Cc1cc(C)c2nc(-c3ccccn3)cc(C(=O)Nc3ccc(S(=O)(=O)Nc4cc(C)on4)cc3)c2c1	-	-	-	-	-	-	-	-
OCCC1CN(Cc2cccc3c2OCO3)CCN1Cc1ccccc1 (centres undefined)	-	-	-	-	-	-	.	.
Cc1cccc(C)c1Cn1c(C)c(C(=O)NCc2ccc([N+](=O)[O-])cc2)sc1=O	.	.	-	-	.	.	.	.
CCn1cc(C(=O)NC(C)C)c(=O)c2cc(F)c(N3CCN(C(=O)c4ccco4)CC3)cc21	.	.	-	-	.	88	-	-
O=C(O)C1CC(c2ccccc2F)=NO1 (centres undefined)	-	-	-	-	-	-	.	.	GRK2 confirm 2=-;FAM quench SP=-
CC(=O)CSc1nc2cc3c(cc2cc1C#N)OCCO3	-	-	-	-	-	60	.	.	GRK2 confirm 2=-;FAM quench SP=-
COc1cccc(CC2(CO)CCCN(Cc3cn[nH]c3C3CCCCC3)C2)c1 (centres undefined)	-	-	-	-	-	-	.	.
CC1Sc2ccc(S(=O)(=O)CCC(=O)N3CCc4ccccc43)cc2NC1=O (centres undefined)	.	.	-	-	.	-	.	.	GRK2 confirm 2=-;FAM quench SP=-
COc1ccc(Cn2ccc3ccc(-c4ccc5ccn(Cc6ccc(F)cc6)c5c4)cc32)cc1	.	.	-	-	.	.	.	.
COc1ccc(OC)c(NCCN2C(=O)c3ccccc3C2=O)c1	.	.	-	-	.	.	.	.
CC(=O)Nc1ccc(C(=O)OCC(=O)NCc2ccccc2)cc1	-	-	-	-	-	-	.	.
COc1cccc(-c2nnc(NC(=O)c3ccc(Cl)s3)o2)c1	-	-	-	-	-	52	-	-
Cc1c[nH]c2cccc(-c3cccc4ccccc34)c12	.	.	-	-	.	.	.	.
COc1ccc(OC(=O)c2c(C)nn(-c3ccccc3)c2C)cc1	.	-	-	-	.	-	.	.
Cc1cc(NC(=O)c2ccc(NS(=O)(=O)c3ccccc3)cc2)no1	.	.	-	-	.	.	.	.
SMILES	ABCG2 inh	Ins promoter up	Tn6 DDE FP	DDE Tn7 FP inh	ABCB1 inh	GRK2 inh	GRK2 inh confirm	Aptamer quench SP	others
CC(C)SC1=NC(C)(C)C=C(/C=C/c2c(Cl)cccc2Cl)N1	-	-	.	.	-	-	.	.
CCC[C@H]1[C@@H](OC(=O)NCc2ccc(C)o2)CC[C@@]23CCCN2C(=O)CCC[C@@H]13	.	.	-	-	.	.	.	.
CC(C)c1onc(C(=O)N(C)C2CCCCC2)c1[N+](=O)[O-]	-	-	-	-	-	54	-	-
CC(C)=C1C2C=CC1C1C(=O)N(c3ccc4c(c3)OCO4)C(=O)C21 (centres undefined)	-	-	-	-	-	-	.	.
COc1cc(CNc2ccc3[nH]c(=O)[nH]c3c2)cc(Br)c1OCc1ccc(F)cc1	.	.	-	-	.	-	.	.
O=C(COC(=O)c1c(F)cccc1F)NCc1ccc2c(c1)OCO2	.	.	-	-	.	-	.	.
C=CCn1c(SCC(=O)NCC)nc2sc3c(c2c1=O)CCC3	.	.	-	-	.	-	.	.	GRK2 confirm 2=-;FAM quench SP=-
